Measurements as given in article PMC8903082 (Journal of medicinal chemistry, 2020).

Key:
red blood cells of mice = test: Hemolytic assay; type: cell-based; conditions: 37 °C, 1 h, testing range up to 250 μg/mL
MRSA [1] = test: Drug resistance study; type: cell-based, Staphylococcus aureus; conditions: 13 passages
MRSA [2] = test: Time-kill study, MRSA; type: cell-based, Staphylococcus aureus; conditions: concentrations of 24 and 48 μg/mL
How it was run: (§1)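 Overnight TSB cultures (37 °C, shaking) were subcultured 6 h to mid-log phase. Suspensions at 10^6 CFU/mL were exposed to the test compound at 37 °C for 10, 30, 60 and 120 min (E. coli 12, 24, 48 μg/mL; MRSA 6, 12, 24, 48 μg/mL). Untreated bacteria served as controls. Samples were diluted (MRSA 10^2-fold, E. coli 10^4-fold) and plated on TSB agar for 20 h at 37 °C. Colonies were counted against time. Three repeats.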

E. coli [3] = test: Time-kill study, E. coli; type: cell-based, Escherichia coli; conditions: concentrations of 24 and 48 μg/mL
How it was run: as §1

[4] = system: E. coli biofilm formation; test: Biofilm prevention study; type: cell-based; conditions: Escherichia coli, 48 h, read-out: Inhibition of E. coli biofilm formation
MRSA [5] = test: Fluorescence microscopy; type: cell-based, Staphylococcus aureus; conditions: 2 × MIC, 2 h
E. coli [6] = test: Fluorescence microscopy; type: cell-based, Escherichia coli; conditions: 2 × MIC, 2 h
E. coli [7] = test: Membrane depolarization study, DiSC3; type: cell-based, Escherichia coli; conditions: 0.5 ×, 1 ×, 2 × and 4 × MIC
MRSA [8] = type: cell-based, Staphylococcus aureus; conditions: not told
E. coli [9] = test: Inner membrane permeabilization; type: cell-based, Escherichia coli; conditions: 2-fold MIC
How it was run: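 Mid-log E. coli was pelleted at 1000g, washed three times and resuspended to 10^6 CFU/mL in 5 mM HEPES/5 mM glucose (1:1). It was mixed with PI from a 10 μM solution. Fluorescence (ex 535, em 617 nm) was read every 2 min for about 8 min. The test compound was then added and reading continued for 12 min. The negative control received water. Three repeats.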

MRSA [10] = test: TEM study, MRSA; type: cell-based, Staphylococcus aureus; conditions: 6 μg/mL, 2 h
How it was run: (§2)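 Cells were prepared at 10^6 CFU/mL as for MIC testing and treated with the test compound for 2 h at 37 °C; untreated controls ran alongside. Cells were pelleted, washed three times in PBS and resuspended in deionised water. They were dropped on grids, blotted, dried 30 s at 50 °C under vacuum, and imaged by TEM at 60 kV.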

E. coli [11] = test: TEM study, E. coli; type: cell-based, Escherichia coli; conditions: 12 μg/mL, 2 h
How it was run: as §2

`CCCCCCCCCC(=O)N[C@@H](Cc1ccccc1)CN1CC(=O)N(c2ccc(N3CN(C[C@H](Cc4ccccc4)NC(=O)CCCCCCCCC)CC3=O)cc2)C1` [Compound 10, N,N'-((2S,2'S)-(1,4-Phenylenebis(4-oxoimidazolidine-3,1-diyl))-bis(3-phenylpropane-1,2-diyl))bis(decanamide)] was tested, and the “Hemolysis (HC50)” value (red blood cells of mice) was over 250 µg/mL.

In the case of `NCCCC[C@@H](CN1CC(=O)N(c2ccc(N3CN(C[C@H](CCCCN)NC(=O)CC45C[C@H]6C[C@@H](C4)C[C@@H](C5)C6)CC3=O)cc2)C1)NC(=O)CC12C[C@H]3C[C@@H](C1)C[C@@H](C2)C3` [Compound 7, N,N'-((2S,2'S)-(1,4-Phenylenebis(4-oxoimidazolidine-3,1-diyl))-bis(6-aminohexane-1,2-diyl))bis(2-((3S,5S,7S)-adamantan-1-yl)-acetamide)], the “Hemolysis (HC50)” value (red blood cells of mice) was over 250 µg/mL.

With `CCn1cc(C(=O)O)c(=O)c2cc(F)c(N3CCNCC3)cc21` [norfloxacin, reference compound] the “Fold increase in MIC toward MRSA” value (MRSA [1]) was “more than 22 fold”.

`NCCCC[C@@H](CN1CC(=O)N(c2ccc(N3CN(C[C@H](CCCCN)NC(=O)Cc4ccc5ccccc5c4)CC3=O)cc2)C1)NC(=O)Cc1ccc2ccccc2c1` [Compound 8, N,N'-((2S,2'S)-(1,4-Phenylenebis(4-oxoimidazolidine-3,1-diyl))-bis(6-aminohexane-1,2-diyl))bis(2-(naphthalen-2-yl)acetamide)] was tested, and the “Hemolysis (HC50)” value (red blood cells of mice) was over 250 µg/mL.

`CCCCCCCC(=O)N[C@@H](CCCCN)CN1CC(=O)N(c2ccc(N3CN(C[C@H](CCCCN)NC(=O)CCCCCCC)CC3=O)cc2)C1` [Compound 2, N,N'-((2S,2'S)-(1,4-Phenylenebis(4-oxoimidazolidine-3,1-diyl))-bis(6-aminohexane-1,2-diyl))dioctan amide] was tested, and the “Hemolysis (HC50)” value (red blood cells of mice) was over 250 µg/mL.

With `CCCCCCCCCCCCCCCC(=O)N[C@@H](CCCCN)CN1CC(=O)N(c2ccc(N3CN(C[C@H](CCCCN)NC(=O)CCCCCCCCCCCCCCC)CC3=O)cc2)C1` [Compound 6, N,N'-((2S,2'S)-(1,4-Phenylenebis(4-oxoimidazolidine-3,1-diyl))-bis(6-aminohexane-1,2-diyl))dipalmitamide] the “Hemolysis (HC50)” value (red blood cells of mice) was over 250 µg/mL.

With `CCCCCC(=O)N[C@@H](CCCCN)CN1CC(=O)N(c2ccc(N3CN(C[C@H](CCCCN)NC(=O)CCCCC)CC3=O)cc2)C1` [Compound 1, N,N'-((2S,2'S)-(1,4-Phenylenebis(4-oxoimidazolidine-3,1-diyl))-bis(6-aminohexane-1,2-diyl))dihexan amide] the “Hemolysis (HC50)” value (red blood cells of mice) was over 250 µg/mL.

For `NCCCC(=O)N[C@@H](Cc1ccccc1)CN1CC(=O)N(c2ccc(N3CN(C[C@H](Cc4ccccc4)NC(=O)CCCN)CC3=O)cc2)C1` [Compound 9, N,N'-((2S,2'S)-(1,4-Phenylenebis(4-oxoimidazolidine-3,1-diyl))-bis(3-phenylpropane-1,2-diyl))bis(4-aminobutanamide)], the “Hemolysis (HC50)” value (red blood cells of mice) was over 250 µg/mL.

With `CCCCCCCCCCCC(=O)N[C@@H](CCCCN)CN1CC(=O)N(c2ccc(N3CN(C[C@H](CCCCN)NC(=O)CCCCCCCCCCC)CC3=O)cc2)C1` [Compound 4, N,N'-((2S,2'S)-(1,4-Phenylenebis(4-oxoimidazolidine-3,1-diyl))-bis(6-aminohexane-1,2-diyl))didodecanamide] the “Hemolysis (HC50)” value (red blood cells of mice) was over 250 µg/mL.

For `CCCCCCCCCCCCCC(=O)N[C@@H](CCCCN)CN1CC(=O)N(c2ccc(N3CN(C[C@H](CCCCN)NC(=O)CCCCCCCCCCCCC)CC3=O)cc2)C1` [Compound 5, N,N'-((2S,2'S)-(1,4-Phenylenebis(4-oxoimidazolidine-3,1-diyl))-bis(6-aminohexane-1,2-diyl))ditetradecanamide], the “Hemolysis (HC50)” value (red blood cells of mice) was over 250 µg/mL.

With `CCCCCCCCCC(=O)N[C@@H](CCCCN)CN1CC(=O)N(c2ccc(N3CN(C[C@H](CCCCN)NC(=O)CCCCCCCCC)CC3=O)cc2)C1` [Compound 3, N,N'-((2S,2'S)-(1,4-Phenylenebis(4-oxoimidazolidine-3,1-diyl))-bis(6-aminohexane-1,2-diyl))bis(decanamide)] the “Hemolysis (HC50)” value (red blood cells of mice) was over 250 µg/mL, the “Time to thoroughly eliminate MRSA” value (MRSA [2]) was at most 60 min and the “Time required for eradicating E. coli” value (E. coli [3]) was 30 min. The “Fold increase in MIC toward MRSA” value (MRSA [1]) was “remained almost unchanged”, the inhibition at 3 µg/mL [4] was over 55% and the “DAPI/PI staining of MRSA (membrane integrity)” value (MRSA [5]) was “blue and red fluorescence were all observed”. The “DAPI/PI staining of E. coli (membrane integrity)” value (E. coli [6]) was “blue and red fluorescence were all observed”, the “Membrane depolarization, DiSC3(5) fluorescence intensity” value (E. coli [7]) was “increase in a concentration-dependent manner” and the “Inner membrane permeabilization of MRSA (PI fluorescence)” value (MRSA [8]) was “permeabilized fast”. For the same compound, the “Inner membrane permeabilization of E. coli (PI fluorescence)” value (E. coli [9]) was “permeabilized fast”, the “Cell membrane morphology of MRSA (TEM)” value (MRSA [10]) was “their membrane was all dispersed” and the “Cell membrane morphology of E. coli (TEM)” value (E. coli [11]) was “their membrane was all dispersed”.

With `CCCCCCCCCC(=O)N[C@@H](CCCCN)CNCC(=O)Nc1ccc(NC(=O)CNC[C@H](CCCCN)NC(=O)CCCCCCCCC)cc1` [Compound 11, N,N'-((2S,2'S)-(((1,4-Phenylenebis(azanediyl))bis(2-oxoethane-2,1-diyl))bis(azanediyl))bis(6-aminohexane-1,2-diyl))bis-(decanamide)] the “Hemolysis (HC50)” value (red blood cells of mice) was over 250 µg/mL.
